The source of these data is ChEMBL document CHEMBL3407337, “Molecular design, synthesis and biological research of novel pyridyl acridones as potent DNA-binding and apoptosis-inducing agents” (Eur J Med Chem, 2015).

Assay [1] can be described thus: Antiproliferative activity against human CNE2 cells after 48 hrs by MTT assay. To be noted: CNE-2, 48 h. Type of assay: functional, cell-based. An outline of the steps: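 Adherent lines seeded at 6×10^3 cells/well and allowed 12 h attachment. Media: NCI-H520 and HeLa RPMI-1640; HepG2, MCF-7, CNE-2, A375, A172 and U118-MG DMEM; U251 MEM-EBSS; all with 10% FBS, 37 °C, 5% CO2. Dosed 48 h at final 50, 25, 10, 1 and 0.1 μM. MTT 4 h, formazan dissolved in DMSO, A490. IC50 from the dose series.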

The target in assay [2] is T1, DNA topoisomerase 1 (Homo sapiens) (UniProt P11387).
T1 sequence (whole entry): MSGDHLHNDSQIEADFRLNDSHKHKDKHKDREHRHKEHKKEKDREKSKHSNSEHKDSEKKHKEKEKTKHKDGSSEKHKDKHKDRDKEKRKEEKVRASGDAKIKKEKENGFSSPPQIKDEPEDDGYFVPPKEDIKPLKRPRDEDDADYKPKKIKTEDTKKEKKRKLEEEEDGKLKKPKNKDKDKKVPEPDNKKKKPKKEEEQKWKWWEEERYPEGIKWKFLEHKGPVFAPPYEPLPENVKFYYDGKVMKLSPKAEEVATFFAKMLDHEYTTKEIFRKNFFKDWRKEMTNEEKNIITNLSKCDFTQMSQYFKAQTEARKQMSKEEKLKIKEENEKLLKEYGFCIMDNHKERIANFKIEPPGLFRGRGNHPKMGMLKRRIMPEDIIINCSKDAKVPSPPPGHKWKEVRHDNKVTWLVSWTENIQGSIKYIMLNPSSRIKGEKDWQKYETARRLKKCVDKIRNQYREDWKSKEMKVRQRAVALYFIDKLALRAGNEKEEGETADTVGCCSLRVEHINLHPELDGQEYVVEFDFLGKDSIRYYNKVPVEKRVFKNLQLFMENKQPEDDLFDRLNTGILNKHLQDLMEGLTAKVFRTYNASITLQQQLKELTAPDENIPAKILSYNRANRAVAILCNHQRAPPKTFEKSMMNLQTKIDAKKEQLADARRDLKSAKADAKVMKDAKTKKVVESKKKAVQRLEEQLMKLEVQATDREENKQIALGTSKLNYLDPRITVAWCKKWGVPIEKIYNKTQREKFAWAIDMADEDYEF
As to the kind of experiment: Inhibition of recombinant human Topo1-mediated relation of supercoiled pBR322 DNA at 50 uM after 30 mins by agarose gel electrophoresis. An outline of the steps: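 pBR322 at 100 ng with 1.0 unit recombinant human topo I. Incubated 30 min at 37 °C in 35 mM Tris-HCl pH 8.0, 5 mM MgCl2, 72 mM KCl, 0.01% BSA, 2 mM spermidine and 5 mM DTT. Run on 1% agarose in TAE at 100 V for 25 min. EB-stained gel viewed under UV.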

The test system of the next assay is Calf thymus DNA. Nature of the assay: Binding affinity to calf thymus DNA at 10 uM after 5 mins by UV-vis spectroscopy. It is filed as nucleic-acid assay. To be noted: Bos taurus. The essentials: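 Compound in 5 mM Tris-HCl, 50 mM NaCl, pH 7.2, titrated with ct DNA at 0–30 μM (bp). Incubated 5 min before reading. Absorbance at 425 nm followed. Kb taken as slope/intercept of [DNA]/(εa−εf) versus [DNA]. ct DNA quantified with ε260 6600 M⁻¹cm⁻¹.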

The next assay has as its system K562. Nature of the assay: Induction of apoptosis in human K562 cells assessed as early apoptotic cells at 2.5 uM after 48 hrs by annexin V/PI staining based flow cytometry (reference value: 3.89 %). Type of assay: functional.

Activity calls are given as the source filed them. No cut-off for these calls is given here.

`Cc1cccc2c(=O)c3c(NCc4ccncc4)ccc(C(=O)NCCN(C)C)c3[nH]c12`: in assay [1], half-maximal inhibition (IC50) required 980 nM. Besides, the inhibition result in assay [2] was “Active”. This molecule also showed a Kb in the assay on Calf thymus DNA of 5.1 ×10⁴ /M. In addition, the Activity in the assay on K562 is 54.93%.
